Many of the other results were omitted from the sample, so hits are more common in it than they were.
IDH1 mut inh: blocks human IDH1 R132H reductase activity; 0.18% of 70,000 active; inhibition, % at 10 µM; diaphorase/resazurin fluorescence, 60 min; O75874; in the data active means inhibition above about 34%; inconclusive means no clear call, values can overlap the other calls; inactive means below about 11%
KDM4C inh: KDM4C (human) demethylase inhibition; GST-KDM4C 2-372, H3K9me3 peptide, LANCE TR-FRET; inhibition, % at 12.5 µM; 0.15% of 96,000 active; Q9H3R0;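 active means mean replicate inhibition above about 25%, with at least 55% of replicates also reaching it, limit read from the data, passing the limit was not always enough; inconclusive means only one of those two conditions met; inactive means neither condition met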
Target sequence (Q9H3R0 2-372 limits assumed): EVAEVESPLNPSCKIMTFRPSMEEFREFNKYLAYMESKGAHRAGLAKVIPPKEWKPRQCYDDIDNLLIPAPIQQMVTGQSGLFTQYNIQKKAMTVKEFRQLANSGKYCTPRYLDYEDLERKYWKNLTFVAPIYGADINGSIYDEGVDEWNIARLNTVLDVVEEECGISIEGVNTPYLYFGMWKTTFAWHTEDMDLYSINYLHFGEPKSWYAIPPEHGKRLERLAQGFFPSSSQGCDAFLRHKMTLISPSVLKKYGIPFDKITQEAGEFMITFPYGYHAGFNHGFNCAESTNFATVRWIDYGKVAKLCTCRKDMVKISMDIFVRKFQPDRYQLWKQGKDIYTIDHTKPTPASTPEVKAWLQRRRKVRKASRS
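Assay system: GST-GASC-1 enzyme fragment 2-372 | Amount: 10 nM enzyme | Medium: HEPES buffer, pH 7.5, plus ascorbate | Reagent: H3K9me3 peptide substrate, Fe(II), 2-oxoglutarate | Doses: Single-point compound screen | Incubation: 30 min demethylation and 1 h detection at room temperature | Measured by: LANCE TR-FRET, excitation 340 nm, emissions 618 and 671 nm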
T cruzi growth-1: inhibitors of T. cruzi proliferation; T. cruzi beta-gal in NIH3T3, GalScreen luminescence, 90 h; inhibition, % at 8.34 µM; 5.9% of 77,000 active;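 active means mean inhibition above about 93%, with at least 55% of replicates each passing it, limit read from the data, passing the limit was not always enough; inconclusive means only one of those two conditions holds; inactive means neither condition holds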
T cruzi growth-2: Trypanosoma cruzi proliferation inhibition; shares compounds with T cruzi growth-1; T. cruzi beta-gal in NIH3T3, GalScreen luminescence, 90 h; 72% of 5,600 active; inhibition, % at 8.35 µM;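 active means mean replicate inhibition above about 95% and at least 55% of replicates individually reaching it, limit read from the data; inconclusive means only one of the two criteria is met; inactive means neither criterion is met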
T cruzi growth-3: Trypanosoma cruzi proliferation inhibition; shares compounds with T cruzi growth-1; T. cruzi beta-gal in NIH3T3, GalScreen luminescence, 90 h; inhibition, % at 2.09 µM; 21% of 5,600 active; AID 651740;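 active means mean inhibition above about 95%, with at least 55% of replicates also reaching it, limit read from the data; inconclusive means meets just one of the two conditions; inactive means meets neither condition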
NIH3T3 tox: kills mouse NIH/3T3 fibroblasts; shares compounds with T cruzi growth-1; NIH/3T3 viability, CellTiter-Glo ATP luminescence, 90 h; cytotoxicity (signal decrease), % at 8.35 µM; 14% of 5,600 active;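 active means mean signal decrease across replicates above about 35% based on untreated-well scatter, with enough replicates individually passing, limit read from the data; inconclusive means no rule stated though some were filed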
NIH3T3 tox 2: cytotoxicity in mouse NIH/3T3 fibroblasts. shares compounds with T cruzi growth-1. NIH/3T3 viability, CellTiter-Glo ATP luminescence, 90 h. inhibition, % at 24.9 µM. 56% of 5,600 active. AID 651744;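 active means mean loss of cell viability signal at or above a set limit, and enough replicates individually reaching it; inconclusive means meets only the mean limit or only the replicate share; inactive means meets neither condition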
A number is an active result; 0 = inactive; ? = inconclusive; - = not tested or not shown; + = active, no number.

SMILES | IDH1 mut inh | KDM4C inh | T cruzi growth-1 | T cruzi growth-2 | T cruzi growth-3 | NIH3T3 tox | NIH3T3 tox 2
COc1cc2c(cc1OC)-c1c(OC)c(OC)c(N)c3c1[C@H](C2)N(C)CC3 | 0 | - | - | - | - | - | -
CC(C)N(C(=O)SCC(Cl)=C(Cl)Cl)C(C)C | 0 | - | - | - | - | - | -
CC(C)CC#Cc1ccc([C@@H]2[C@H](CO)N3CCCCN(C(=O)Cc4ccccn4)C[C@@H]23)cc1 | - | 0 | 97 | 108 | 0 | 0 | 104
COc1ccc(-c2ccc([C@H]3[C@H]4CN(C(=O)Cc5ccncc5)CCCCN4[C@H]3CO)cc2)cc1 | - | 0 | 0 | - | - | - | -
O=C(O)[C@@H]1[C@@H](CO)[C@@H]2Cn3c(ccc(C4=CCCCC4)c3=O)[C@H]1N2CCc1ccccc1 | - | 0 | 164 | 0 | 0 | 0 | 46
COc1ccc(C#Cc2ccc([C@H]3[C@H]4CN(C(=O)Cc5ccccc5)CCCCN4[C@H]3CO)cc2)cc1 | - | 0 | 0 | - | - | - | -
C[C@H](CO)N1C[C@H](C)[C@@H](CN(C)C(=O)Oc2cccc3ccccc23)OCc2cn(nn2)CCCC1=O | - | 0 | 0 | - | - | - | -
COc1ccc(CC2(CCc3ccncc3)C(=O)NC(=O)N(c3cccc(C)c3)C2=O)c(OC)c1 (centres undefined) | 0 | - | - | - | - | - | -
O=C(Cc1ccncc1)N1CCCCN2[C@H](C1)[C@@H](c1ccc(C#CC3(O)CCCC3)cc1)[C@@H]2CO | - | 0 | 0 | - | - | - | -
C=C1[C@@H](O)[C@]23C[C@@H]1[C@@H](O)C[C@H]2[C@@]12C4[C@@H]3C[C@@H]1[C@@](C)(CC[C@@H]2O)CN4CC | 0 | - | - | - | - | - | -
CC(=O)OC1CCC2(C)C(CC[C@@H]3[C@@H]2CCC2(C)C(C4=CC(=O)OC4)CCC32O)C1 (some centres undefined) | 0 | - | - | - | - | - | -
COc1cccc(-c2ccc([C@H]3[C@H](CO)N4CCCCN(C(=O)Cc5ccncc5)C[C@@H]34)cc2)c1 | - | 0 | 0 | - | - | - | -
COC(=O)[C@H]1[C@H](CO)[C@H]2Cn3c(ccc(-c4ccccc4F)c3=O)[C@@H]1N2CC1CCCC1 | - | 0 | + | 0 | 0 | 0 | 45
O=C(CCl)c1cc(Br)c(Br)s1 | 0 | - | - | - | - | - | -
COC(=O)[C@@H]1[C@@H](CO)[C@@H]2Cn3c(ccc(C4=CCCCC4)c3=O)[C@H]1N2CCc1ccccc1 | - | 0 | 0 | - | - | - | -
O=C(Cc1ccccc1)N1CCCCN2[C@H](CO)[C@@H](c3ccc(C#Cc4ccccc4)cc3)[C@@H]2C1 | - | 0 | 106 | 100 | 0 | 0 | 106
COc1ccc2c(c[n+](C)c3c4cc5c(cc4ccc23)OCO5)c1OC | 101 | - | - | - | - | - | -
O=C(/C=C/c1ccccc1)OCC1OC(OC2OC=CC3C(O)C4OC4(CO)C23)C(O)C(O)C1O (centres undefined) | 0 | - | - | - | - | - | -
Cc1ccnc(NC(c2ccccc2[N+](=O)[O-])c2ccc3ccc(C)nc3c2O)c1 (centres undefined) | 0 | - | - | - | - | - | -
CCCCC/C=C/C/C=C/C/C=C/C/C=C/CCCC(=O)NCCCC(=O)O | 0 | - | - | - | - | - | -
O=C1/C(=C/c2ccccc2)C[C@@]2(O)C3Cc4ccc(O)c5c4[C@@]2(CCN3CC2CC2)[C@H]1O5 | 0 | - | - | - | - | - | -
O=C(Cc1ccccc1)N1CCCCN2[C@@H](CO)[C@H](c3ccc(-c4ccccc4)cc3)[C@@H]2C1 | - | 0 | 100 | 103 | 0 | 0 | 102
N#Cc1cccc(-c2ccc([C@H]3[C@H]4CN(C(=O)Cc5ccccc5)CCCCN4[C@H]3CO)cc2)c1 | - | 0 | ? | 0 | 0 | 0 | 0
COc1cccc(-c2ccc([C@@H]3[C@@H](CO)N4CCCCN(C(=O)Cc5ccncc5)C[C@H]34)cc2)c1 | - | 0 | 114 | 102 | 0 | 0 | 38
CCN1C[C@]2(COC)CC[C@H](O)[C@]34C1[C@H](C[C@H]23)[C@@]1(O)C[C@H](OC)[C@H]2C[C@@H]4[C@@H]1[C@H]2OC(C)=O | 0 | - | - | - | - | - | -
SMILES | IDH1 mut inh | KDM4C inh | T cruzi growth-1 | T cruzi growth-2 | T cruzi growth-3 | NIH3T3 tox | NIH3T3 tox 2
Cc1nn(Cc2cccc(C(=O)Nc3ccc4oc(=O)cc(C(F)(F)F)c4c3)c2)c(C)c1Cl | 0 | - | - | - | - | - | -
CCCC#Cc1ccc([C@@H]2[C@H]3CN(C(=O)Cc4ccccn4)CCCCN3[C@H]2CO)cc1 | - | 0 | 0 | - | - | - | -
CN1CCC2(c3cccc(O)c3)Cc3nc4ccccc4cc3CC2C1 (centres undefined) | 0 | - | - | - | - | - | -
O=C(Cc1ccccc1)N1CCCCN2[C@H](CO)[C@H](c3ccc(C#CC4(O)CCCC4)cc3)[C@@H]2C1 | - | 0 | 103.4 | 0 | 0 | 0 | 0
N#Cc1cccc(-c2ccc([C@H]3[C@H]4CN(C(=O)Cc5ccncc5)CCCCN4[C@H]3CO)cc2)c1 | - | 0 | 105 | 0 | 0 | 0 | 47
O=C(Cc1ccncc1)N1CCCCN2[C@H](CO)[C@H](c3ccc(C#Cc4ccccc4F)cc3)[C@H]2C1 | - | 0 | ? | 104 | 0 | 0 | 103

Compound activity deposited in PubChem BioAssay by Broad Institute.
